Assay outcomes (PubChem BioAssay)
HCV core dimer: inhibitors of HCV core protein dimerization, primary screen, biochemical, TR-FRET, high-throughput | TR-FRET GST/Flag-core106 dimerization, 1536-well | inhibition, % at 5 µM | 300,000 compounds, 0.33% hits | AID 1899, 2009;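 active = inhibition above the mean of all tested compounds plus 3 SD, set per screening campaign, cut at about 45% in these data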
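Assay system – GST-tagged and Flag-tagged HCV core protein residues 1-106 · Quantity – core106 proteins, GST 13.5 nM and Flag 17 nM · Benchmarks – unlabelled core106 and no-GST-core106 wells · Read-out basis – percent inhibition of core106 dimerization signal · Detection – time-resolved FRET, ex 340 nm, em 617 and 671 nm · Schedule – 4 h at 22.5 °C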
FID counter: compounds displacing fluorescent DNA intercalator, primary screen, artefact control for HCV NS3 helicase inhibitor project, biochemical, FID fluorescence. DNA fluorescent intercalator displacement. inhibition, % at 7.9 µM. 290,000 compounds, 0.17% hits. AID 1845, 2009; in the data active = inhibition above about 37%;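 note: 0% = vehicle and 100% = reference compound; higher means more ethidium bromide displaced from hairpin DNA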
VIM-2 inhibitor: VIM-2 metallo-beta-lactamase inhibitors, primary screen, biochemical, epi-absorbance readout, Pseudomonas aeruginosa enzyme; purified VIM-2, nitrocefin hydrolysis, epi-absorbance fluorescence; inhibition, % at 5.6 µM; 290,000 compounds, 0.89% hits; AID 1527, 2009;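 active = inhibition above the mean of all tested compounds plus 3 SD, cutoff set per screening run, cut at about 7.5% in these data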;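 note: red hydrolysis product quenches plate fluorescence so inhibitors raise well fluorescence; 0% = enzyme with DMSO and 100% = DMSO without enzyme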
IMP-1 inh: IMP-1 metallo-beta-lactamase inhibitors, primary screen, biochemical, epi-absorbance readout, Pseudomonas aeruginosa enzyme; metallo-beta-lactamase IMP-1 (Pseudomonas aeruginosa); purified IMP-1, nitrocefin hydrolysis, epi-absorbance fluorescence; inhibition, % at 5.6 µM; 290,000 compounds, 0.45% hits;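 active = inhibition above the mean plus 3 SD of all compounds in the same screening run, cut at about 4.5% in these data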;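 note: 0% = IMP-1 with DMSO and 100% = DMSO wells lacking enzyme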
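Test system: recombinant IMP-1 enzyme, purified / Medium: HEPES buffer pH 7.1 with ZnSO4 and Brij 35 / Doses: single dose, 5.6 µM / Times: 25 °C, 15 min preincubation, 25 min reaction / Detection: Epi-absorbance via hydrolysed-nitrocefin quenching of white-plate fluorescence, 480/530 nm, EDTA stop / Evaluation: percent inhibition from optical density relative to buffer-blank wells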
Active calls of the source: *; . = no result given. Only some compounds are listed: those with a hit (about 1.6% of all), similar ones and a draw of the others.

SMILES	HCV core dimer	FID counter	VIM-2 inhibitor	IMP-1 inh
Cc1ccc(NC(=O)CS(=O)CC(=O)Nc2ccccc2-c2ccc(C)o2)cc1 (configuration not stated)	-2	-2	9.1*	3
CCN(CCO)c1ncnc2c1sc1nc(C(C)C)c3c(c12)CC(C)(C)OC3	2	-7	0	-4
COc1ccc(C)cc1NS(=O)(=O)c1cccc2nonc12	6	3	-2	-1
Cc1nc(C)c(C(=O)NNC(=O)c2ccc(Br)cc2)s1	-1	-3	-2	-1
Cc1cc(C)n(-c2ccc(-n3ccnc3)nn2)n1	-2	-7	0	-3
Cc1cccn2c(=O)c3cc(C(=O)NCC4CCCO4)c(=N)n(C4CCCCC4)c3nc12 (configuration not stated)	8	-3	8.0*	-1
N#Cc1ccc(C23CC4(C2)[C@H](CN(P(=O)(c2ccccc2)c2ccccc2)[C@@H]4c2ccccc2)C3c2ccc(Cl)nc2)cc1 (some centres not stated)	53*	.	.	.
COc1cc2ncnc(NCCCN3CCOCC3)c2cc1OC	-4	76*	3	1
Cc1ccc2nc(N3CCN(S(=O)(=O)c4ccc5c(c4)OCCO5)CC3)c(C#N)cc2c1	59*	-3	-3	0
Cc1c(NC(=S)N/N=C\c2ccccc2O)c(=O)n(-c2ccccc2)n1C	-11	-17	7.8*	-4
CCn1c(SCC(=O)Nc2sc3c(c2C(N)=O)CCC(C)C3)nnc1-c1ccco1 (configuration not stated)	56*	-30	-3	0
COc1ccc(-c2cc(=O)oc3cc(OCC(C)=O)ccc23)cc1	1	-17	3	-2
Cn1ccnc1SCC(=O)Nc1sccc1C#N	71*	-7	-4	-2
c1ccc2c(Nc3ccc(N4CCOCC4)cc3)nc(N3CCOCC3)nc2c1	-6	0	9.4*	-2
CN(C)CCCN(CCCN(C)C)C(=S)Nc1ccc(S(=O)(=O)N2CCOCC2)cc1	-2	37*	-5	-3
O=C(O)C(=O)Cc1c[nH]c2ccccc12	-2	-1	-1	4.5*
O=C(CSc1ccccc1F)NC(=O)NCc1ccco1	23	-2	-1	-2
Cc1c(N2C(=O)c3ccccc3C2=O)c(=O)n(-c2ccccc2)n1C	2	-2	-2	-2
CN(CC(=O)Nc1ccc2c(c1)OCCO2)S(=O)(=O)c1ccc(Br)s1	-2	-11	-1	0
CC(C)N1C(=O)CCC1C(=O)N1CCN(c2ccccn2)CC1 (configuration not stated)	-1	-3	-3	-1
CCOC(CCn1ccc(O)c(Cc2ccc(Cl)cc2)c1=O)OCC	5	-19	-3	-4
Cc1c(C)c2c(OCC(=O)N3CCC(O)CC3)cc3c(c2oc1=O)CCC(C)(C)O3	2	-33	4	-1
CCOc1ccc(NCc2cccn2-c2nnc(N3CCC(C(=O)NCCCN4C(C)CCCC4C)CC3)s2)cc1 (configuration not stated)	-9	41*	-1	-1
O=C(c1ccc(Cl)cc1)c1c[nH]cc1-c1ccccc1	3	-2	2	4.5*
COC/C=C/C1=CC2=CC(=O)C(C)(O)C(=O)C2=CO1 (configuration not stated)	58*	.	.	.
SMILES	HCV core dimer	FID counter	VIM-2 inhibitor	IMP-1 inh
CCOc1ccc(C2c3[nH]c4ccccc4c3C[C@H]3C(=O)N(C4CC4)CC(=O)N23)cc1OC (some centres not stated)	.	-37	-3	-3
CCOc1ccccc1N(C(=O)c1snc(C(N)=O)c1N)C(CC)C(=O)NC1CCCC1 (configuration not stated)	4	-32	-1	-1
NC(=O)COC(=O)C12CC3CC(CC(O)(C3)C1)C2	0	-9	-4	-2
CCc1nnc(NC(=O)OCc2ccccc2)s1	-5	-6	-3	0
CCOc1ccccc1NC(=O)CCNS(=O)(=O)c1ccccc1	6	-13	0	7.3*
O=Cc1cc(N=Nc2cccc(C(=O)O)c2)ccc1O	-5	4	-4	13*
C[C@@H](CN1C(=O)C(=O)NC[C@@H]1Cc1ccc(O)cc1)NC(=O)Cc1ccccc1	15	-1	-1	13*
COc1ccc(Nc2cc(C)nc3ncnn23)cc1Cl	3	-10	9.4*	-5
Cc1ccc(CNC(=O)C2CCCN(c3nc4ccccc4o3)C2)cc1 (configuration not stated)	-1	-7	0	-1
O=C(/C=C/c1ccc(Br)cc1)c1ccc(NC2=NCCCS2)cc1	0	37*	-3	2
